Data from ChEMBL document CHEMBL3120049, “Conformational restriction of aryl thiosemicarbazones produces potent and selective anti-Trypanosoma cruzi compounds which induce apoptotic parasite death” (Eur J Med Chem, 2014).
Activity calls are given as the source filed them. The rule behind the calls is not given here.

Experiments:
[1] = Cytotoxicity against BALB/c mouse splenocytes assessed as cell viability after 24 hrs by [3H]thymidine incorporation assay; assay type: cell-based, Splenocyte; conditions: for MNTC at 24 h: read-out: MNCC
Procedure, shortened: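 Splenocytes from BALB/c mice seeded at 5 × 10⁶ cells/well. DMSO stocks serially diluted in RPMI-1640 (final DMSO 1%), triplicate wells. 24 h at 37 °C, 5% CO₂ with […] ³H-thymidine; cells harvested, % ³H-thymidine incorporation by scintillation counting. CC50 from five concentrations; highest non-cytotoxic concentration also noted.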

[2] = test system: Trypanosoma cruzi; experiment: Antitrypanosomal activity against Trypanosoma cruzi Y […] trypomastigotes isolated from infected LLC-MK2 cells assessed as parasite viability after 24 hrs by neubauer chamber analysis; assay type: functional; conditions: LLC-MK2, 24 h
Procedure, shortened: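 Y strain (TcII) […] trypomastigotes taken from supernatant of infected LLC-MK2 cells, seeded at 4 × 10⁵ cells/well in RPMI-1640. DMSO stocks serially diluted in RPMI. 24 h at 37 °C, 5% CO₂; viable parasites counted in a Neubauer chamber, % inhibition versus untreated cultures; CC50 by nonlinear regression, triplicates, experiment repeated, SD <10% of mean required.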

[3] = test system: Trypanosoma cruzi; experiment: Antitrypanosomal activity against Trypanosoma cruzi Dm28c epimastigotes assessed as inhibition of parasite proliferation after 5 days by hemocytometer analysis; assay type: functional, organism-based; conditions: 120 h
Procedure, shortened: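 Dm28c epimastigotes kept in LIT medium with 10% FBS at 26 °C, seeded at 10⁶ cells/well. DMSO stocks serially diluted in LIT (1.23–100 […] as printed; final DMSO 1%), triplicate wells. 5 days at 26 °C, then viable parasites counted in a Neubauer chamber against untreated culture; IC50 from concentrations in triplicate, experiment repeated, only values with SD <10% of mean kept.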

[4] = target: Cruzipain (Trypanosoma cruzi) (UniProt P25779); experiment: Inhibition of Trypanosomal cruzi recombinant cruzain assessed as substrate cleavage using Z-Phe-Arg-AMC as substrate at 50 uM preincubated for 10 mins measured for 5 mins by flow cytometry; conditions: in the assay text read “by fluorescence assay” for “by flow cytometry”
Cruzipain (Trypanosoma cruzi), sequence (P25779 123-467 limits assumed): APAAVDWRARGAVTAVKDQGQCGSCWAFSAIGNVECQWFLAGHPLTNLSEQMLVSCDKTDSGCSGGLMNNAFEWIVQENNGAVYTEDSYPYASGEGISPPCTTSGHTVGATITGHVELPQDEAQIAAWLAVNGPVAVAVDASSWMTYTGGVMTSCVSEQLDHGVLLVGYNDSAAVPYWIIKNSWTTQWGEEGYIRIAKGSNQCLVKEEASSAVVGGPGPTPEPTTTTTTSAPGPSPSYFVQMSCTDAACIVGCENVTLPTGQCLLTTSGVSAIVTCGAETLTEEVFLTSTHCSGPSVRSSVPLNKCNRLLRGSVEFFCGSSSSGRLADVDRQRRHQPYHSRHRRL
Procedure, shortened: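 Recombinant cruzain, final concentration 0.5 nM, in 0.1 M sodium acetate pH 5.5 with 1 mM β-mercaptoethanol and 0.01% Triton X-100. Substrate Z-FR-AMC at 2.5 (Km 1.0). Screened with no pre-incubation and after 10-min enzyme pre-incubation. Fluorescence read at ex 340/em 440 nm for 5 min, activity relative to DMSO control. Two independent experiments in triplicate.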

[5] = test system: Trypanosoma cruzi; experiment: Antitrypanosomal activity against Trypanosoma cruzi trypomastigotes assessed as induction of apoptotic parasitic death after 24 hrs by Annexin V-FITC/propidium iodide staining based flow cytometry; assay type: functional, organism-based
[6] = test system: Trypanosoma cruzi; experiment: Antitrypanosomal activity against Trypanosoma cruzi trypomastigotes assessed as necrotic cells at 1.1 uM after 24 hrs by Annexin V-FITC/propidium iodide staining based flow cytometry (reference value: 0.37%); assay type: functional
[7] = test system: Trypanosoma cruzi; experiment: Antitrypanosomal activity against Trypanosoma cruzi trypomastigotes assessed as early apoptotic cells at 1.1 uM after 24 hrs by Annexin V-FITC/propidium iodide staining based flow cytometry (reference value: 1.71%); assay type: functional
[8] = test system: Trypanosoma cruzi; experiment: Antitrypanosomal activity against Trypanosoma cruzi trypomastigotes assessed as late apoptotic cells at 1.1 uM after 24 hrs by Annexin V-FITC/propidium iodide staining based flow cytometry (reference value: 0.8%); assay type: functional
[9] = test system: Trypanosoma cruzi; experiment: Antitrypanosomal activity against Trypanosoma cruzi trypomastigotes assessed as necrotic cells at 0.25 uM after 24 hrs by Annexin V-FITC/propidium iodide staining based flow cytometry (reference value: 0.37%); assay type: functional
[10] = test system: Trypanosoma cruzi; experiment: Antitrypanosomal activity against Trypanosoma cruzi trypomastigotes assessed as early apoptotic cells at 0.25 uM after 24 hrs by Annexin V-FITC/propidium iodide staining based flow cytometry (reference value: 1.71%); assay type: functional
[11] = test system: Trypanosoma cruzi; experiment: Antitrypanosomal activity against Trypanosoma cruzi trypomastigotes assessed as late apoptotic cells at 0.25 uM after 24 hrs by Annexin V-FITC/propidium iodide staining based flow cytometry (reference value: 0.8%); assay type: functional
[12] = Selectivity index, ratio of CC50 for BALB/c mouse splenocytes to CC50 for Trypanosoma cruzi Y trypomastigotes
Procedure, shortened: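 Ratio of CC50 in BALB/c splenocytes (24 h ³H-thymidine incorporation) to CC50 in Y strain trypomastigotes (24 h Neubauer count of viable parasites).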

[13] = test system: Trypanosoma cruzi; experiment: Antitrypanosomal activity against Trypanosoma cruzi trypomastigotes assessed as induction of apoptotic parasitic death at CC25 to CC100 after 24 hrs by Annexin V-FITC/propidium iodide staining based flow cytometry; assay type: functional, organism-based

SMILES | MNTC at 24 h [1] [µM] | CC50 [2] [µM] | IC50 [3] [µM] | further results
C/C(=N\NC(N)=S)C(C)Oc1ccc(I)cc1 (stereo not given) | 13.7 | 1.1 | 4.9 | 
C/C(=N\NC(N)=S)C(C)Oc1ccc2ccccc2c1 (stereo not given) | 34.8 | 5.6 | 17.9 | 
C/C(=N\NC(N)=S)C(C)Oc1ccccc1 (stereo not given) | 211 | 27.3 | 26.1 | 
CC1CS(=O)(=O)CCN1/N=C/c1ccc([N+](=O)[O-])o1 (stereo not given) [NIFURTIMOX] |  | 2.7 | 5.7 | 
C/C(=N\NC(N)=S)C(C)Oc1ccc(F)c(Cl)c1 (stereo not given) | 34.5 | 3.5 |  | 
C/C(=N\NC(N)=S)C(C)Oc1ccc(Cl)c(Cl)c1 (stereo not given) | 16.3 | 4.4 | 4.4 | 
C/C(=N\NC(N)=S)C(C)Oc1ccc(C(C)(C)C)cc1 (stereo not given) | 17 | 1.4 | 4.6 | 
C/C(=N\NC(N)=S)C(C)Oc1cccc(-c2ccccc2)c1 (stereo not given) | 31.9 | 1.3 | 2.2 | 
C/C(=N\NC(N)=S)C(C)Oc1ccc(-c2ccccc2)cc1 (stereo not given) | 15.9 | 1.3 | 4.5 | inhibition [4]: inactive
C/C(=N\NC(N)=S)C(C)Oc1ccc(F)cc1 (stereo not given) | > 392 | 23.2 | 86.4 | 
C/C(=N\NC(N)=S)C(C)Oc1ccc(C(C)C)cc1 (stereo not given) | 17.9 | 1.5 | 5.9 | 
C/C(=N\NC(N)=S)C(C)Oc1ccccc1-c1ccccc1 (stereo not given) | 31.9 | 1.1 | 2.2 | Activity [5]: Dose-dependent effect; Activity [6]: 4.62%; Activity [7]: 7.8%; Activity [8]: 6.2%; Activity [9]: 0.51%; Activity [10]: 1.22%; Activity [11]: 2.21%; Selectivity Index [12]: 45; CC50 at 24 h [1]: 50 µM
C/C(=N\NC(N)=S)C(C)Oc1ccc(Cl)cc1 (stereo not given) | 92 | 22.8 | 13.5 | 
C/C(=N\NC(N)=S)C(C)Oc1cccc(Cl)c1Cl (stereo not given) | 32.6 | 11.9 | 2.2 | 
C/C(=N\NC(N)=S)C(C)Oc1cccc2ccccc12 (stereo not given) | 34.8 | 1.5 | 4.9 | inhibition [4]: inactive
C/C(=N\NC(N)=S)C(C)Oc1ccccc1Cl (stereo not given) | 36.8 | 1.5 | 10.3 | 
C/C(=N\NC(N)=S)C(C)Oc1cccc(Br)c1 (stereo not given) | 31.6 | 4.5 | 5.8 | 
C/C(=N\NC(N)=S)C(C)Oc1ccc(Oc2ccccc2)cc1 (stereo not given) | 30.3 | 1.3 |  | 
C/C(=N\NC(N)=S)C(C)Oc1ccc(Br)cc1 (stereo not given) | 31.6 | 3.9 | 20.1 | 
COc1ccc(OC(C)/C(C)=N/NC(N)=S)cc1 (stereo not given) | 93.5 | 26.8 | 27.6 | 
CC(=O)Nc1ccc(OC(C)/C(C)=N/NC(N)=S)cc1 (stereo not given) | > 340 | 1.4 | 71.5 | Activity [13]: Active; Selectivity Index [12]: 250; CC50 at 24 h [1]: 350 µM
O=C(Cn1ccnc1[N+](=O)[O-])NCc1ccccc1 [BENZNIDAZOLE] |  | 6.2 | 48.8 | 
C/C(=N\NC(N)=S)C(C)Oc1ccc([N+](=O)[O-])cc1 (stereo not given) | 88.5 | 5.9 | 177 | inhibition [4]: inactive
C/C(=N\NC(N)=S)C(C)Oc1cccc(Cl)c1 (stereo not given) | 36.8 | 5.5 | 45.8 | Activity [13]: Active
COc1cccc(OC(C)/C(C)=N/NC(N)=S)c1 (stereo not given) | 37.4 | 6.2 | 6.8 | 
CCc1ccc(OC(C)/C(C)=N/NC(N)=S)cc1 (stereo not given) | 18.8 | 4.6 | 11.6 | 
